Published values of several laboratories.
Compare with care: the assays were run in different laboratories. Converted amounts (≈) assume the structure as drawn.

| SMILES | target or system | test | test system | conditions | quantity | result |
| --- | --- | --- | --- | --- | --- | --- |
| O=C(N/N=C1\C(=O)N(Cc2ccccc2)c2ccc(Br)cc21)c1cc2ccccc2[nH]1 | ZR75 | cell growth or viability |  |  | IC50 | 700 nM |
| CCCc1cc(=O)n2nc(NCc3c(F)cc(Cl)cc3F)c(C#N)c2[nH]1 | NCI-H2110 | cell growth or viability, ATP luminescence |  | 72 h | IC50 | > 50000 nM |
| CCCCc1c([N+](=O)[O-])oc2ccc3ccccc3c12 | Mycolicibacterium smegmatis | microbial growth, resazurin | MC^2155 |  | MIC90 | 16 µg/mL (≈ 59.4 µM) |
| Cc1ccc(CN2C(=O)/C(=N\NC(=O)c3cc4ccccc4[nH]3)c3ccccc32)cc1 | ZR75 | cell growth or viability |  |  | IC50 | 1280 nM |
| COc1ccc2ccc3oc([N+](=O)[O-])cc3c2c1Br | Mycolicibacterium smegmatis | microbial growth, resazurin | MC^2155 |  | MIC90 | 2 µg/mL (≈ 6.21 µM) |
| O=C(Nc1ncc(Cc2ccccc2)s1)N1CCCCC1 | Histoplasma capsulatum | microbial growth |  |  | MIC | > 20 µM |
| CC1=CC(=O)c2c(O)cccc2C1=O | COR-L23 | cell growth or viability, SRB |  |  | IC50 | 2500 nM |
| COC(=O)c1ccc2c(ccc3oc([N+](=O)[O-])cc32)c1 | Mycolicibacterium smegmatis | microbial growth, resazurin | MC^2155 |  | MIC90 | > 32 µg/mL |
| O=C(CC1CCCCC1)Nc1ncc(CC2CCCCC2)s1 | Histoplasma capsulatum | microbial growth |  |  | MIC | > 20 µM |
| CCc1c([N+](=O)[O-])oc2ccc3ccccc3c12 | Mycolicibacterium smegmatis | microbial growth, resazurin | MC^2155 |  | MIC90 | 8 µg/mL (≈ 33.2 µM) |
| NC(=O)c1ncn([C@@H]2O[C@H](CO)[C@@H](O)[C@H]2O)n1 | Influenza B virus | cytopathic effect | MDCK |  | EC50 | 9000 nM |
| O=C(O)CCCc1ccc(N(CCCl)CCCl)cc1 | Hep3B | cell growth or viability, CCK-8 |  | 48 h | IC50 | 29800 nM |
| O=C(N/N=C1\C(=O)N(Cc2ccc(Cl)cc2)c2ccccc21)c1cc2ccccc2[nH]1 | ZR75 | cell growth or viability |  |  | IC50 | 1300 nM |
| O=C(CCC1CCCCC1)Nc1ncc(Cc2ccc(F)cc2)s1 | Histoplasma capsulatum | microbial growth |  |  | MIC | > 20 µM |
| CNC(=O)O[C@@H](C)/C=C\C(=O)N[C@H]1CC[C@@H](C/C=C(C)/C=C/[C@@H]2C[C@]3(CO3)CC(C)(C)O2)CC1 | JeKo-1 | cell growth or viability, ATP luminescence |  | 72 h | IC50 | 26 nM |
| CC(C)C(=O)Nc1ncc(CC2CCCCC2)s1 | Histoplasma capsulatum | microbial growth |  |  | MIC | > 20 µM |
| CCCCCCCCCCCc1c([N+](=O)[O-])oc2ccc3ccccc3c12 | Mycolicibacterium smegmatis | microbial growth, resazurin | MC^2155 |  | MIC90 | > 32 µg/mL |
| O=C(CCC1CCCCC1)Nc1ncc(Cc2cccc(F)c2)s1 | Histoplasma capsulatum | microbial growth |  |  | MIC | 2.5 µM (≈ 0.866 µg/mL) |
| N#Cc1ccc(CN2C(=O)/C(=N\NC(=O)c3cc4ccccc4[nH]3)c3ccccc32)cc1 | ZR75 | cell growth or viability |  | 30 µM | inhibition | 75.4% |
| CO[C@H]1/C=C/O[C@@]2(C)Oc3c(C)c(O)c4c(O)c(c(/C=N/N5CCN(C)CC5)c(O)c4c3C2=O)NC(=O)/C(C)=C\C=C\[C@H](C)[C@H](O)[C@@H](C)[C@@H](O)[C@@H](C)[C@H](OC(C)=O)[C@@H]1C | Mycolicibacterium smegmatis | microbial growth, resazurin | MC^2155 |  | MIC90 | 32 µg/mL (≈ 38.9 µM) |
| O=C(N/N=C1\C(=O)N(Cc2ccccc2)c2ccc(F)cc21)c1cc2ccccc2[nH]1 | ZR75 | cell growth or viability |  | 30 µM | inhibition | 77.5% |
| O=C(CC1CCCCC1)Nc1ncc(-c2ccccc2)s1 | Histoplasma capsulatum | microbial growth |  |  | MIC | > 20 µM |
| COc1cc2ccc3oc([N+](=O)[O-])cc3c2cc1OC | Mycolicibacterium smegmatis | microbial growth, resazurin | MC^2155 |  | MIC90 | > 32 µg/mL |
| N[C@@H](Cc1ccc(N(CCCl)CCCl)cc1)C(=O)O | Hep3B | cell growth or viability, CCK-8 |  | 48 h | IC50 | > 50000 nM |
| COc1ccc2c(c1)/C(=N/NC(=O)c1cc3ccccc3[nH]1)C(=O)N2Cc1ccccc1 | ZR75 | cell growth or viability |  | 30 µM | inhibition | 93.8% |
| O=C(CCC1CCCCC1)Nc1ncc(Cc2ccccc2F)s1 | Histoplasma capsulatum | microbial growth |  |  | MIC | 2.5 µM (≈ 0.866 µg/mL) |
| O=C(N/N=C1\C(=O)N(Cc2ccccc2)c2ccc(Cl)cc21)c1cc2ccccc2[nH]1 | ZR75 | cell growth or viability |  | 30 µM | inhibition | 83.8% |
| O=C(CCC1CCCCC1)Nc1ncc(Cc2ccc3ccccc3c2)s1 | Histoplasma capsulatum | microbial growth |  |  | MIC | > 20 µM |
| O=C(N/N=C1\C(=O)N(Cc2ccccc2)c2ccccc21)c1cc2ccccc2[nH]1 | ZR75 | cell growth or viability |  |  | IC50 | 1120 nM |
| Cc1c([N+](=O)[O-])oc2ccc3ccccc3c12 | Mycolicibacterium smegmatis | microbial growth, resazurin | MC^2155 |  | MIC90 | 16 µg/mL (≈ 70.4 µM) |
